Assay results published in ChEMBL document CHEMBL4359898, “Pyrazolo-benzothiazole hybrids: Synthesis, anticancer properties and evaluation of antiangiogenic activity using in vitro VEGFR-2 kinase and in vivo transgenic zebrafish model” (Eur J Med Chem, 2019).
Active and inactive are the calls of the source. No cut-off for these calls is given here.

Tests used:
HT-29 = assay: Cytotoxicity against human HT-29 cells assessed as reduction in cell viability incubated for 72 hrs by MTT assay; details: HT-29, 72 h
PC-3 [1] = assay: Cytotoxicity against human PC3 cells assessed as reduction in cell viability incubated for 72 hrs by MTT assay; details: PC-3, 72 h
A549 = assay: Cytotoxicity against human A549 cells assessed as reduction in cell viability incubated for 72 hrs by MTT assay; details: A549, 72 h
U-87 MG [2] = assay: Cytotoxicity against human U87MG cells assessed as reduction in cell viability incubated for 72 hrs by MTT assay
HEK-293T = assay: Cytotoxicity against HEK293T cells assessed as reduction in cell viability incubated for 72 hrs by MTT assay; details: Homo sapiens
Danio rerio [3] = assay: Antiangiogenic activity in transgenic fli1a:EGFP-tagged zebrafish embryo assessed as reduction in intersegmental vessel sprouting at 0.1 to 1 uM administered from 24 hrs post fertilization and measured after 72 hrs by fluorescence microscopy relative to control; type: functional; design: scale not given: the % may be the effect or the level left
In short: (§1)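 Embryos staged after natural spawning and kept in E3 medium at 28.5 °C. At 1 dpf, 10 embryos per well were placed in E3 containing compound at […] and incubated 72 h at 28.5 °C. Untreated and 1% DMSO vehicle controls were included. Larvae were anaesthetised with 0.01% tricaine and mounted in 1% low-melt agarose. ISVs were imaged in the green channel, and % defective ISVs was counted manually.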

PC-3 [4] = assay: Inhibition of cell migration in human PC3 cells at 5 uM incubated for 48 hrs by phase contrast microscopy based scratch wound healing assay relative to control; type: functional; details: PC-3, 48 h
In short: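 Confluent PC-3 monolayers were scratched with a pipette tip to leave lanes about 1 mm wide, and debris was washed off with PBS. Cells were given complete medium alone or medium containing […]. Wounds were imaged by phase contrast at time zero and after 48 h.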

PC-3 [5] = assay: Cell cycle arrest in human PC3 cells assessed as reduction in S phase population at 1 uM incubated for 48 hrs by propidium iodide staining based flow cytometry; type: functional
PC-3 [6] = assay: Cell cycle arrest in human PC3 cells assessed as reduction in G2/M phase population at 1 uM incubated for 48 hrs by propidium iodide staining based flow cytometry; type: functional
PC-3 [7] = assay: Cell cycle arrest in human PC3 cells assessed as accumulation in G0/G1 phase at 1 uM incubated for 48 hrs by propidium iodide based flow cytometry (reference value: 51.3 %); type: functional
PC-3 [8] = assay: Cell cycle arrest in human PC3 cells assessed as accumulation in G0/G1 phase at 3 uM incubated for 48 hrs by propidium iodide based flow cytometry (reference value: 51.3 %); type: functional
PC-3 [9] = assay: Cell cycle arrest in human PC3 cells assessed as accumulation in G0/G1 phase at 5 uM incubated for 48 hrs by propidium iodide based flow cytometry (reference value: 51.3 %); type: functional
PC-3 [10] = assay: Cell cycle arrest in human PC3 cells assessed as accumulation in G0/G1 phase incubated for 48 hrs by propidium iodide based flow cytometry; type: functional
PC-3 [11] = assay: Induction of apoptosis in human PC3 cells assessed as nuclei condensation incubated for 48 hrs by […] staining based fluorescence microscopy; type: functional, cell-based
In short: (§2)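 PC-3 cells on coverslips (1 × 10^6 per well) were incubated 48 h with […]. Cells were PBS-washed, 4% paraformaldehyde was added, and they were stained 20 min with […]. After three PBS washes, nuclei were examined by fluorescence microscopy for chromatin condensation and fragmentation.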

PC-3 [12] = assay: Induction of apoptosis in human PC3 cells assessed as nuclei fragmentation incubated for 48 hrs by […] staining based fluorescence microscopy; type: functional, cell-based; in short: as §2
PC-3 [13] = assay: Induction of apoptosis in human PC3 cells at incubated for 48 hrs by […] staining based fluorescence microscopy; type: functional, cell-based; in short: as §2
PC-3 [14] = assay: Induction of apoptosis in human PC3 cells assessed as mitochondrial membrane potential loss incubated for 48 hrs by JC1 staining based fluorescence microscopy; type: functional, cell-based
In short: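 PC-3 cells were plated at 5 × 10^5 cells/mL and incubated 48 h with […]. The medium was then replaced with fresh medium containing JC-1 for 20 min. After three PBS washes, red and green fluorescence was imaged, and depolarisation was read as a rise in the green/red ratio.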

PC-3 [15] = assay: Induction of apoptosis in human PC3 cells assessed as viable cells at 1 uM incubated for 48 hrs by annexin V FITC and propidium iodide staining based flow cytometry (reference value: 95 %); type: functional; details: PC-3, 48 h, read-out: Activity
In short: (§3)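 PC-3 cells at 1 × 10^6 per well were treated 48 h at […]. Cells were trypsinised, washed in PBS and resuspended in annexin binding buffer. Annexin V-FITC and PI were added for 15 min at room temperature. 10000 cells were analysed by flow cytometry and sorted into quadrants as live, early apoptotic, late apoptotic or necrotic.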

PC-3 [16] = assay: Induction of apoptosis in human PC3 cells assessed as early apoptotic cells at 1 uM incubated for 48 hrs by annexin V FITC and propidium iodide staining based flow cytometry (reference value: 2.8 %); type: functional; in short: as §3
PC-3 [17] = assay: Induction of apoptosis in human PC3 cells assessed as late apoptotic cells at 1 uM incubated for 48 hrs by annexin V FITC and propidium iodide staining based flow cytometry (reference value: 1.2 %); type: functional; in short: as §3
PC-3 [18] = assay: Induction of apoptosis in human PC3 cells assessed as necrotic cells at 1 uM incubated for 48 hrs by annexin V FITC and propidium iodide staining based flow cytometry (reference value: 1 %); type: functional; in short: as §3
PC-3 [19] = assay: Induction of apoptosis in human PC3 cells assessed as viable cells at 3 uM incubated for 48 hrs by annexin V FITC and propidium iodide staining based flow cytometry (reference value: 95 %); type: functional; details: PC-3, 48 h, read-out: Activity; in short: as §3
PC-3 [20] = assay: Induction of apoptosis in human PC3 cells assessed as early apoptotic cells at 3 uM incubated for 48 hrs by annexin V FITC and propidium iodide staining based flow cytometry (reference value: 2.8 %); type: functional; in short: as §3
PC-3 [21] = assay: Induction of apoptosis in human PC3 cells assessed as late apoptotic cells at 3 uM incubated for 48 hrs by annexin V FITC and propidium iodide staining based flow cytometry (reference value: 1.2 %); type: functional; in short: as §3
PC-3 [22] = assay: Induction of apoptosis in human PC3 cells assessed as necrotic cells at 3 uM incubated for 48 hrs by annexin V FITC and propidium iodide staining based flow cytometry (reference value: 1 %); type: functional; in short: as §3
PC-3 [23] = assay: Induction of apoptosis in human PC3 cells assessed as viable cells at 5 uM incubated for 48 hrs by annexin V FITC and propidium iodide staining based flow cytometry (reference value: 95 %); type: functional; details: PC-3, 48 h, read-out: Activity; in short: as §3
PC-3 [24] = assay: Induction of apoptosis in human PC3 cells assessed as early apoptotic cells at 5 uM incubated for 48 hrs by annexin V FITC and propidium iodide staining based flow cytometry (reference value: 2.8 %); type: functional; in short: as §3
PC-3 [25] = assay: Induction of apoptosis in human PC3 cells assessed as late apoptotic cells at 5 uM incubated for 48 hrs by annexin V FITC and propidium iodide staining based flow cytometry (reference value: 1.2 %); type: functional; in short: as §3
PC-3 [26] = assay: Induction of apoptosis in human PC3 cells assessed as necrotic cells at 5 uM incubated for 48 hrs by annexin V FITC and propidium iodide staining based flow cytometry (reference value: 1 %); type: functional; in short: as §3
Danio rerio [27] = assay: Antiangiogenic activity in transgenic fli1a:EGFP-tagged zebrafish embryo assessed as reduction in intersegmental vessel sprouting at 0.1 uM administered from 24 hrs post fertilization and measured after 72 hrs by fluorescence microscopy relative to control; type: functional; design: scale not given: the % may be the effect or the level left; in short: as §1
Danio rerio [28] = assay: Antiangiogenic activity in transgenic fli1a:EGFP-tagged zebrafish embryo assessed as reduction in intersegmental vessel sprouting at 0.5 uM administered from 24 hrs post fertilization and measured after 72 hrs by fluorescence microscopy relative to control; type: functional; design: scale not given: the % may be the effect or the level left; in short: as §1
Danio rerio [29] = assay: Antiangiogenic activity in transgenic fli1a:EGFP-tagged zebrafish embryo assessed as reduction in intersegmental vessel sprouting at 1 uM administered from 24 hrs post fertilization and measured after 72 hrs by fluorescence microscopy relative to control; type: functional; design: scale not given: the % may be the effect or the level left; in short: as §1
Danio rerio [30] = assay: Antiangiogenic activity in transgenic fli1a:EGFP-tagged zebrafish embryo assessed as reduction in intersegmental vessel sprouting administered from 24 hrs post fertilization and measured after 72 hrs by fluorescence microscopy; type: functional, organism-based; in short: as §1
PC-3 [31] = assay: Induction of apoptosis in human PC3 cells incubated for 48 hrs by annexin V FITC and propidium iodide staining based flow cytometry; type: functional, cell-based; in short: as §3
PC-3 [32] = details: Homo sapiens, 1 to 5 uM
U-87 MG [33] = details: Homo sapiens; U-87MG ATCC
PC-3 [34] = details: Homo sapiens, 3 uM

O=C(Nc1nc2ccc(F)cc2s1)c1cn(-c2ccccc2)nc1-c1ccccc1
IC50 (HT-29): 9.8 µM | IC50 (PC-3 [1]): 3.25 µM | IC50 (A549): 10.2 µM | IC50 (U-87 MG [2]): 5.57 µM | IC50 (HEK-293T): 17.6 µM

O=C(Nc1nc2ccccc2s1)c1cn(-c2ccccc2)nc1-c1ccccc1
IC50 (HT-29): 16.8 µM | IC50 (PC-3 [1]): 10.4 µM | IC50 (A549): 13.5 µM | IC50 (U-87 MG [2]): 8.96 µM | IC50 (HEK-293T): > 50 µM

O=C(Nc1nc2ccc(Cl)cc2s1)c1cn(-c2ccccc2)nc1-c1ccccc1
IC50 (HT-29): 7.81 µM | IC50 (PC-3 [1]): 3.69 µM | IC50 (A549): 7.67 µM | IC50 (U-87 MG [2]): 4.98 µM | IC50 (HEK-293T): 21.3 µM

COc1ccc(-c2nn(-c3ccccc3)cc2C(=O)Nc2nc3ccc(Cl)cc3s2)cc1
IC50 (HT-29): 6.57 µM | IC50 (PC-3 [1]): 6.51 µM | IC50 (A549): 4.71 µM | IC50 (U-87 MG [2]): 8.71 µM | IC50 (HEK-293T): 12.6 µM

COc1ccc(-c2nn(-c3ccccc3)cc2C(=O)Nc2nc3ccc(F)cc3s2)cc1
IC50 (HT-29): 5.56 µM | IC50 (PC-3 [1]): 4.93 µM | IC50 (A549): 7.56 µM | IC50 (U-87 MG [2]): 8.99 µM | IC50 (HEK-293T): 15.4 µM

O=C(Nc1nc2ccc(F)cc2s1)c1cn(-c2ccccc2)nc1-c1ccc(Cl)cc1
IC50 (HT-29): 4.97 µM | IC50 (PC-3 [1]): 5.79 µM | IC50 (A549): 8.86 µM | IC50 (U-87 MG [2]): 7.77 µM | IC50 (HEK-293T): > 50 µM

CNC(=O)c1ccccc1Sc1ccc2c(/C=C/c3ccccn3)n[nH]c2c1 [AXITINIB]
Activity (Danio rerio [3]): 63.1 - 90.4%

O=C(Nc1nc2ccccc2s1)c1cn(-c2ccccc2)nc1-c1ccc(Cl)cc1
IC50 (HT-29): 13.7 µM | IC50 (PC-3 [1]): 7.75 µM | IC50 (A549): 10.3 µM | IC50 (U-87 MG [2]): 11.5 µM | IC50 (HEK-293T): 39.6 µM

COc1ccc2nc(NC(=O)c3cn(-c4ccccc4)nc3-c3ccccc3)sc2c1
IC50 (HT-29): > 50 µM | IC50 (PC-3 [1]): 17.5 µM | IC50 (A549): > 50 µM | IC50 (U-87 MG [2]): 40.6 µM | IC50 (HEK-293T): > 50 µM

Cc1ccc2nc(NC(=O)c3cn(-c4ccccc4)nc3-c3ccccc3)sc2c1
IC50 (HT-29): > 50 µM | IC50 (PC-3 [1]): 15.7 µM | IC50 (A549): 26.5 µM | IC50 (U-87 MG [2]): 23.2 µM | IC50 (HEK-293T): > 50 µM

O=C(Nc1nc2ccc(Cl)cc2s1)c1cn(-c2ccccc2)nc1-c1ccc(F)cc1
IC50 (HT-29): 3.32 µM | IC50 (PC-3 [1]): 3.17 µM | IC50 (A549): 3.87 µM | IC50 (U-87 MG [2]): 6.77 µM | IC50 (HEK-293T): 45.7 µM | inhibition at 5 µM (PC-3 [4]): 100% | Activity (PC-3 [5]): Active | Activity (PC-3 [6]): Active | Activity (PC-3 [7]): 65.5% | Activity (PC-3 [8]): 74.8% | Activity (PC-3 [9]): 81.4% | Activity (PC-3 [10]): Dose-dependent effect | Activity (PC-3 [11]): Dose-dependent effect | Activity (PC-3 [12]): Dose-dependent effect | Activity (PC-3 [13]): Dose-dependent effect | Activity (PC-3 [14]): Dose-dependent effect | viability at 1 µM (PC-3 [15]): 84.8% | Activity (PC-3 [16]): 10.4% | Activity (PC-3 [17]): 3.7% | Activity (PC-3 [18]): 1.1% | viability at 3 µM (PC-3 [19]): 77.2% | Activity (PC-3 [20]): 13.8% | Activity (PC-3 [21]): 6.9% | Activity (PC-3 [22]): 2.1% | viability at 5 µM (PC-3 [23]): 70.9% | Activity (PC-3 [24]): 16.7% | Activity (PC-3 [25]): 9.6% | Activity (PC-3 [26]): 2.8% | Activity (Danio rerio [27]): 16% | Activity (Danio rerio [28]): 47.3% | Activity (Danio rerio [29]): 54.5% | Activity (Danio rerio [30]): Dose-dependent effect | Activity (PC-3 [31]): Dose-dependent effect | inhibition (PC-3 [32]): Active | inhibition (U-87 MG [33]): Active | inhibition (PC-3 [34]): Active
